Active and inactive are the calls of the source. How the calls were made is not given here.
Assays:
[1] = Cytotoxicity against human HuH7 cells infected with Hepatitis C virus subtype 2a; format: cell-based, Huh-7
[2] = Cytotoxicity against human HuH7 cells infected with Hepatitis C virus subtype 1b; format: cell-based, Huh-7
Enterococcus faecalis = assay: Antibacterial activity against Enterococcus faecalis CCM 4224 after 24 hrs; format: functional, organism-based
Hepatitis C virus [3] = assay: Antiviral activity against Hepatitis C virus subtype 2a infected in human HuH7 cells; format: functional, organism-based, Hepacivirus hominis; conditions: genotype 2a, Huh-7
Hepatitis C virus [4] = assay: Antiviral activity against Hepatitis C virus subtype 1b infected in human HuH7 cells; format: functional, organism-based, Hepacivirus hominis; conditions: genotype 1b, Huh-7
Candida albicans = assay: Antifungal activity against Candida albicans after 48 hrs; format: functional, organism-based
A549 = assay: Cytostatic activity against human A549 cells after 72 hrs by MTT assay; format: functional, cell-based; conditions: A549, 72 h
In short: (§1)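 IC50 is the concentration that cuts cell growth by 50%, read by quantitative metabolic MTT staining after a 3-day treatment. The resistant sublines were made by raising the concentration of the cytotoxic drug step by step. CEM-DNR-bulk (daunorubicin-selected) stably overexpresses mrp-1. K562-TAX (paclitaxel-selected) expresses only mdr-1. HCT116p53−/− carries null p53 alleles. BJ and MRC-5 are nonmalignant fibroblasts.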

MRC5 = assay: Cytostatic activity against human MRC5 cells after 72 hrs by MTT assay; format: ADME, cell-based; conditions: MRC5, 72 h; in short: as §1
K562 [5] = assay: Cytostatic activity against paclitaxel-resistant human K562 cells after 72 hrs by MTT assay; format: functional, cell-based; conditions: K562, 72 h; in short: as §1
Staphylococcus aureus [6] = assay: Antibacterial activity against Staphylococcus aureus CCM 3953 after 24 hrs; format: functional, organism-based
Escherichia coli [7] = assay: Antibacterial activity against Escherichia coli CCM 3954 after 24 hrs; format: functional, organism-based
[8] = tested on: Staphylococcus haemolyticus; assay: Antibacterial activity against methicillin-resistant Staphylococcus haemolyticus A/16568 after 24 hrs; format: functional, organism-based
[9] = Antiproliferative activity against human HeLaS3 cells after 72 hrs by XTT assay; format: functional, cell-based; conditions: HeLa S3, 72 h
In short: (§2)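 Antiproliferative test on HL-60 promyelocytic leukemia and HeLa S3 cervical carcinoma cells growing in liquid suspension.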

Candida tropicalis = assay: Antifungal activity against Candida tropicalis after 48 hrs; format: functional, organism-based
HCT-116 [10] = assay: Cytostatic activity against human HCT116 cells after 72 hrs by MTT assay; format: functional, cell-based; conditions: HCT-116, 72 h; in short: as §1
K562 [11] = assay: Cytostatic activity against human K562 cells after 72 hrs by MTT assay; format: functional, cell-based; conditions: K562, 72 h; in short: as §1
HL-60 = assay: Antiproliferative activity against human HL60 cells after 72 hrs by XTT assay; format: functional, cell-based; conditions: HL-60, 72 h; in short: as §2
Pseudomonas aeruginosa [12] = assay: Antibacterial activity against multi-resistant Pseudomonas aeruginosa A/16575 after 24 hrs; format: functional, organism-based
HepG2 = assay: Antiproliferative activity against human HepG2 cells after 72 hrs by XTT assay; format: functional, cell-based; conditions: HepG2, 72 h
Pichia kudriavzevii = assay: Antifungal activity against Candida crusei after 48 hrs; format: functional, organism-based
[13] = Cytostatic activity against human CEM-DNR-bulk cells after 72 hrs by MTT assay; format: functional, cell-based; in short: as §1
Pseudomonas aeruginosa [14] = assay: Antibacterial activity against Pseudomonas aeruginosa CCM 3955 after 24 hrs; format: functional, organism-based
Candida parapsilosis = assay: Antifungal activity against Candida parapsilosis after 48 hrs; format: functional, organism-based
HCT-116 [15] = assay: Cytostatic activity against p53-deficient human HCT116 cells after 72 hrs by MTT assay; format: functional, cell-based; conditions: HCT-116, 72 h; in short: as §1
Staphylococcus aureus [16] = assay: Antibacterial activity against methicillin-resistant Staphylococcus aureus MRSA 4591 after 24 hrs; format: functional, organism-based
Escherichia coli [17] = assay: Antibacterial activity against multi-resistant Escherichia coli C/16702 after 24 hrs; format: functional, organism-based
CCRF-CEM = assay: Cytostatic activity against human CCRF-CEM cells after 72 hrs by MTT assay; format: functional, cell-based; in short: as §1
BJ = assay: Cytostatic activity against human BJ cells after 72 hrs by MTT assay; format: ADME, cell-based; in short: as §1

| SMILES | CC50 [1] | CC50 [2] | Activity (Enterococcus faecalis) | EC50 (Hepatitis C virus [3]) | EC50 (Hepatitis C virus [4]) | Activity (Candida albicans) | IC50 (A549) | IC50 (MRC5) | IC50 (K562 [5]) | Activity (Staphylococcus aureus [6]) | Activity (Escherichia coli [7]) | Activity [8] | IC50 [9] | Activity (Candida tropicalis) | IC50 (HCT-116 [10]) | IC50 (K562 [11]) | IC50 (HL-60) | Activity (Pseudomonas aeruginosa [12]) | IC50 (HepG2) | Activity (Pichia kudriavzevii) | other results |
| --- | --- | --- | --- | --- | --- | --- | --- | --- | --- | --- | --- | --- | --- | --- | --- | --- | --- | --- | --- | --- | --- |
| C#Cc1cn([C@@H]2O[C@H](CO)[C@@H](O)[C@H]2O)c2ncnc(SC)c12 | > 44 µM | > 44 µM | inactive | > 44 µM | 0.21 µM | inactive | 0.14 µM | > 100 µM | 0.07 µM | inactive | inactive | inactive | 0.11 µM | inactive | 0.03 µM | 0.03 µM | 0.05 µM | inactive | > 15 µM | inactive | IC50 [13]: 0.11 µM; Activity (Pseudomonas aeruginosa [14]): inactive; Activity (Candida parapsilosis): inactive; IC50 (HCT-116 [15]): 0.09 µM; Activity (Staphylococcus aureus [16]): inactive; Activity (Escherichia coli [17]): inactive; IC50 (CCRF-CEM): > 20 µM; IC50 (BJ): 68.6 µM |
| Nc1nc2c(c(-c3ccccc3)cn2[C@@H]2O[C@H](CO)[C@@H](O)[C@H]2O)c(=O)[nH]1 | > 44 µM | > 44 µM | inactive | > 44 µM | > 44 µM | inactive | > 100 µM | > 100 µM | > 20 µM | inactive | inactive | inactive | > 20 µM | inactive | > 20 µM | > 20 µM | > 20 µM | inactive | > 20 µM | inactive | IC50 [13]: > 20 µM; Activity (Pseudomonas aeruginosa [14]): inactive; Activity (Candida parapsilosis): inactive; IC50 (HCT-116 [15]): > 20 µM; Activity (Staphylococcus aureus [16]): inactive; Activity (Escherichia coli [17]): inactive; IC50 (CCRF-CEM): > 100 µM; IC50 (BJ): > 100 µM |
| Cc1ncnc2c1c(Br)cn2[C@@H]1O[C@H](CO)[C@@H](O)[C@H]1O | 28.2 µM | 35.6 µM | inactive | 20.7 µM | 12 µM | inactive | > 20 µM | 24.4 µM | 15.8 µM | inactive | inactive | inactive | 13.8 µM | inactive | 15.7 µM | > 20 µM | 7.24 µM | inactive | 5.55 µM | inactive | IC50 [13]: > 20 µM; Activity (Pseudomonas aeruginosa [14]): inactive; Activity (Candida parapsilosis): inactive; IC50 (HCT-116 [15]): 19.6 µM; Activity (Staphylococcus aureus [16]): inactive; Activity (Escherichia coli [17]): inactive; IC50 (CCRF-CEM): 15 µM; IC50 (BJ): > 100 µM |
| Cc1ncnc2c1c(-c1cc3ccccc3o1)cn2[C@@H]1O[C@H](CO)[C@@H](O)[C@H]1O | > 44 µM | > 44 µM | inactive | 40.2 µM | 6.76 µM | inactive | > 20 µM | 84.4 µM | > 20 µM | inactive | inactive | inactive | > 20 µM | inactive | > 20 µM | 19.5 µM | > 20 µM | inactive | > 20 µM | inactive | IC50 [13]: > 20 µM; Activity (Pseudomonas aeruginosa [14]): inactive; Activity (Candida parapsilosis): inactive; IC50 (HCT-116 [15]): > 20 µM; Activity (Staphylococcus aureus [16]): inactive; Activity (Escherichia coli [17]): inactive; IC50 (CCRF-CEM): 17.3 µM; IC50 (BJ): 93.9 µM |
| CSc1ncnc2c1c(-c1ccccc1)cn2[C@@H]1O[C@H](CO)[C@@H](O)[C@H]1O | > 44 µM | > 44 µM | inactive | > 44 µM | 23.3 µM | inactive | > 20 µM | > 100 µM | > 20 µM | inactive | inactive | inactive | > 20 µM | inactive | > 20 µM | > 20 µM | > 20 µM | inactive | > 20 µM | inactive | IC50 [13]: > 20 µM; Activity (Pseudomonas aeruginosa [14]): inactive; Activity (Candida parapsilosis): inactive; IC50 (HCT-116 [15]): > 20 µM; Activity (Staphylococcus aureus [16]): inactive; Activity (Escherichia coli [17]): inactive; IC50 (CCRF-CEM): > 20 µM; IC50 (BJ): > 100 µM |
| CNc1ncnc2c1c(-c1ccsc1)cn2[C@@H]1O[C@H](CO)[C@@H](O)[C@H]1O | > 44 µM | > 44 µM | inactive | > 44 µM | > 44 µM | inactive | > 20 µM | > 100 µM | > 20 µM | inactive | inactive | inactive | > 20 µM | inactive | > 20 µM | > 20 µM | > 20 µM | inactive | > 20 µM | inactive | IC50 [13]: > 20 µM; Activity (Pseudomonas aeruginosa [14]): inactive; Activity (Candida parapsilosis): inactive; IC50 (HCT-116 [15]): > 20 µM; Activity (Staphylococcus aureus [16]): inactive; Activity (Escherichia coli [17]): inactive; IC50 (CCRF-CEM): > 20 µM; IC50 (BJ): > 100 µM |
